Reference: publication PMC7903221 (Bioorganic & medicinal chemistry, 2020)

How the values were obtained:
[1] = system: NCI-H460; experiment: MTT assay, NCI-H460; assay type: cell-based, human; conditions: read-out: IC50 Value NCI-H460, 72 hours
In short: (§1)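 Human NSCLC lines were kept in RPMI 1640 with 10% FBS at 37 °C, 5% CO2, passaged every 2–3 days. Cells were seeded at 5,000–7,000/well depending on line and left 24 h. Test compound in DMSO/water (1 mM stock) was added at final 1, 4, 16 and 32 μM in medium, 6 replicates, for 72 h. MTT was applied for 3–4 h, then medium was replaced by DMSO for 15 min and OD read at 540 nm. IC50 is growth inhibition of 50% versus untreated cells.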

[2] = system: NCI-H1975; experiment: MTT assay, NCI-H1975; assay type: cell-based, human; conditions: read-out: IC50 Value NCI-H1975, 72 hours
In short: as §1

[3] = system: HCC827; experiment: MTT assay, HCC827; assay type: cell-based, human; conditions: read-out: IC50 Value HCC827, 72 hours
In short: as §1

[4] = system: A549; experiment: MTT assay, A549; assay type: cell-based, human; conditions: read-out: IC50 Value A549, 72 hours
In short: as §1

[5] = system: NSCLC cell lines (NCI-H460, NCI-H1975, HCC827, and A549); experiment: MTT assay, panel of four NSCLC cell lines; assay type: cell-based, human
In short: as §1

[6] = system: nine NSCLC cell lines; experiment: NCI-60 one-dose assay, average over nine NSCLC cell lines; assay type: cell-based; conditions: Homo sapiens, 48 h, read-out: Growth % Average
In short: (§2)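 NCI DTP single-dose screen. Cells were seeded at a density tied to doubling rate and incubated 24 h, then exposed to test compound at 10 μM for 48 h. Growth percentage is relative to the starting cell population: positive means net growth, negative means cell loss. It is given per NSCLC line or as the mean across the nine NSCLC lines.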

[7] = system: NCI-H522; experiment: NCI-60 one-dose assay, NCI-H522; assay type: cell-based; conditions: Homo sapiens, NCI-H522, 48 h, read-out: Growth % NCI-H522
In short: as §2

[8] = system: A549/ATCC; experiment: NCI-60 five-dose assay, A549/ATCC; assay type: cell-based; conditions: 48 hours, total growth inhibition
[9] = system: EKVX; experiment: NCI-60 five-dose assay, EKVX; assay type: cell-based, human; conditions: 48 hours, total growth inhibition
[10] = system: HOP-62; experiment: NCI-60 five-dose assay, HOP-62; assay type: cell-based, human; conditions: 48 hours, total growth inhibition
[11] = system: HOP-92; experiment: NCI-60 five-dose assay, HOP-92; assay type: cell-based, human; conditions: 48 hours, total growth inhibition
[12] = system: NCI-H23; experiment: NCI-60 five-dose assay, NCI-H23; assay type: cell-based, human; conditions: 48 hours, total growth inhibition
[13] = system: NCI-H522; experiment: NCI-60 five-dose assay, NCI-H522; assay type: cell-based, human; conditions: 48 hours, total growth inhibition
[14] = system: NSCLC cell lines; experiment: NCI-60 five-dose assay, ranges over NSCLC cell lines; assay type: cell-based; conditions: Homo sapiens; for GI50: read-out: GI50 values, range over NSCLC cell lines; for CC50: read-out: LC50 values, range over NSCLC cell lines
[15] = system: C57BL/6 mice; experiment: Preliminary in vivo toxicity study; conditions: 20 mg/kg IP on days 0, 7, 14 and 29
[16] = system: NCI-H460; experiment: NCI-60 one-dose assay, NCI-H460; assay type: cell-based; conditions: Homo sapiens, NCI-H460, 48 h, read-out: Growth % NCI-H460
In short: as §2

[17] = system: NCI-H226; experiment: NCI-60 five-dose assay, NCI-H226; assay type: cell-based, human; conditions: 48 hours, total growth inhibition
[18] = system: NCI-H322M; experiment: NCI-60 five-dose assay, NCI-H322M; assay type: cell-based, human; conditions: 48 hours, total growth inhibition
[19] = system: NCI-H460; experiment: NCI-60 five-dose assay, NCI-H460; assay type: cell-based, human; conditions: 48 hours, total growth inhibition

In the case of `N.N.[Cl][Pt][Cl]` [Cisplatin, cisplatin], the IC50 [1] is reported as 6 µM, the IC50 [2] is reported as 3 µM and the IC50 [3] is reported as 9 µM. For the same compound, the IC50 [4] was 5 µM.
In the case of `[Br-].[Br-].c1ccc2cc(Cn3cc[n+](Cn4cc[n+](Cc5ccc6ccccc6c5)c4)c3)ccc2c1` [Compound 1, 1-(naphthalen-2-ylmethyl)-3-((3-(naphthalen-2-ylmethyl)-imidazolium-1-yl)methyl)-imidazolium bromide], the “IC50 values for three of the four cell lines” value ([5]; MTT, 72 hours, three of the four cell lines tested) is reported as “above the testing concentration” and the activity at 10 µM [6] is reported as 79.5%.
`c1ccc2cc(Cn3cc[n+](CCn4cc[n+](Cc5ccc6ccccc6c5)c4)c3)ccc2c1` [Compound 2, 1-(naphthalen-2-ylmethyl)-3-(2-(3-(naphthalen-2-ylmethyl)-imidazolium-1-yl)ethyl)-imidazolium bromide] showed an activity at 10 µM [6] of 80.9%.
With `c1ccc2cc(Cn3cc[n+](CCCn4cc[n+](Cc5ccc6ccccc6c5)c4)c3)ccc2c1` [Compound 3, 1-(naphthalen-2-ylmethyl)-3-(3-(3-(naphthalen-2-ylmethyl)-imidazolium-1-yl)propyl)-imidazolium bromide] the activity at 10 µM [6] was 72.8%.
`c1ccc2cc(Cn3cc[n+](CCCCCn4cc[n+](Cc5ccc6ccccc6c5)c4)c3)ccc2c1` [Compound 5, 1-(naphthalen-2-ylmethyl)-3-(5-(3-(naphthalen-2-ylmethyl)-imidazolium-1-yl)pentyl)-imidazolium bromide] was tested, and the activity at 10 µM [6] was 53.9%.
With `c1ccc2cc(Cn3cc[n+](CCCCCCn4cc[n+](Cc5ccc6ccccc6c5)c4)c3)ccc2c1` [Compound 6, 1-(naphthalen-2-ylmethyl)-3-(6-(3-(naphthalen-2-ylmethyl)-imidazolium-1-yl)hexyl)-imidazolium bromide] the activity at 10 µM [6] was 47.3%.
Work on `c1ccc2cc(Cn3cc[n+](CCCCCCCn4cc[n+](Cc5ccc6ccccc6c5)c4)c3)ccc2c1` [Compound 7, 1-(naphthalen-2-ylmethyl)-3-(7-(3-(naphthalen-2-ylmethyl)-imidazolium-1-yl)heptyl)-imidazolium bromide] yielded an activity at 10 µM [6] of 30%.
For `[Br-].[Br-].c1ccc2cc(Cn3cc[n+](CCCCCCCCCCn4cc[n+](Cc5ccc6ccccc6c5)c4)c3)ccc2c1` [Compound 10, 1-(naphthalen-2-ylmethyl)-3-(10-(3-(naphthalen-2-ylmethyl)-imidazolium-1-yl)decyl)-imidazolium bromide], the activity at 10 µM [7] was -72.3%, the activity at 10 µM [6] was 2.47% and the “TGI A549/ATCC” value [8] was 13.3 µM. The “TGI EKVX” value [9] was 9.07 µM, the “TGI HOP-62” value [10] was 7.24 µM and the “TGI HOP-92” value [11] was 2.96 µM. The “TGI NCI-H23” value [12] was 3.35 µM, the “TGI NCI-H522” value [13] was 1.94 µM and the GI50 [14] was 0.396 to 3.55 µM. For the same compound, the CC50 [14] was 15.2 to 58.4 µM and the tolerability [15] was “well tolerated”.
`[Br-].[Br-].c1ccc2cc(Cn3cc[n+](CCCCCCCCCCCCn4cc[n+](Cc5ccc6ccccc6c5)c4)c3)ccc2c1` [Compound 12, 1-(naphthalen-2-ylmethyl)-3-(12-(3-(naphthalen-2-ylmethyl)-imidazolium-1-yl)dodecyl)-imidazolium bromide] was tested, and the IC50 ([5]; Homo sapiens, 72 h, read-out: IC50 values for three of the four cell lines) was < 1 µM, the activity at 10 µM [16] was -69.9% and the activity at 10 µM [6] was -60.9%. The “TGI A549/ATCC” value [8] was 3.57 µM, the “TGI EKVX” value [9] was 4.20 µM and the “TGI HOP-62” value [10] was 2.65 µM. The “TGI HOP-92” value [11] was 1.40 µM, the “TGI NCI-H226” value [17] was 5.52 µM and the “TGI NCI-H23” value [12] was 2.40 µM. For the same compound, the “TGI NCI-H322M” value [18] was 3.90 µM, the “TGI NCI-H460” value [19] was 2.96 µM and the “TGI NCI-H522” value [13] was 1.25 µM. The GI50 [14] was 0.47 to 0.984 µM and the CC50 [14] was 7.29 to 14.6 µM.
